The source of these data is ChEMBL document CHEMBL1148770, “Conformation-activity relationship of neuropeptide S and some structural mutants: helicity affects their interaction with the receptor” (J Med Chem, 2007).

Square brackets hold non-standard residues; d marks the D form. Peptide text beside a SMILES is read from it. Aib = CC(C)(N)C(=O)O

Assay [1] concerns the target T1, Neuropeptide S receptor (Mus musculus) (UniProt Q8BZP8).
T1 sequence (whole entry): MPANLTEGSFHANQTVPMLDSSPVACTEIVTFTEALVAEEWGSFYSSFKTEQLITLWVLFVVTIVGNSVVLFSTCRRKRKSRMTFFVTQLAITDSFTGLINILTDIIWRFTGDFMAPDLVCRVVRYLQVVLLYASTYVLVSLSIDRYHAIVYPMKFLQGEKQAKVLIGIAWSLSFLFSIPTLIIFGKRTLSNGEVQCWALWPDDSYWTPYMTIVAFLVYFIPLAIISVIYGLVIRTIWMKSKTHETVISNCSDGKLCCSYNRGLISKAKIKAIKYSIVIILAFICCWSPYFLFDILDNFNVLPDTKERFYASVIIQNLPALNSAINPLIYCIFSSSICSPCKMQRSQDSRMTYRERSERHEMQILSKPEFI
The assay can be described thus: Agonist activity at mouse recombinant NPSR expressed in HEK293 cells assessed as calcium mobilization relative to baseline. The assay is classed as functional, cell-based. The method in brief: (§1)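 HEK293 cells stably expressing mouse NPSR, grown in DMEM/10% FBS/2 mM glutamine/hygromycin at 37 °C, 5% CO2. Seeded 50,000 cells/well on poly-D-lysine; next day loaded 30 min at 37 °C with 3 µM Fluo-4 AM, 2.5 mM probenecid, 0.01% pluronic acid. Read in HBSS/20 mM HEPES/probenecid/Brilliant Black at ≈22 °C on FlexStation; peak fluorescence change as % baseline; logistic fit; ≥4 experiments in duplicate.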
A general note: Calcium assays in cells follow changes in intracellular calcium, usually with a dye or a luminescent sensor.

For a further assay, the target named is T2, Neuropeptide S receptor (Mus musculus, UniProt Q8BZP8).
T2 sequence (Q8BZP8 whole entry): T1 sequence (whole entry)
The assay can be described thus: Agonist activity at mouse recombinant NPSR expressed in HEK293 cells assessed as calcium mobilization. Type of assay: functional, cell-based. The method in brief: as §1

`CSCC[C@H](NC(=O)[C@@H](C)NC(=O)[C@@H](NC(=O)CNC(=O)[C@@H](NC(=O)CNC(=O)[C@H](CC(N)=O)NC(=O)[C@H](CCCNC(=N)N)NC(=O)[C@H](Cc1ccccc1)NC(=O)[C@@H](N)CO)C(C)C)[C@@H](C)O)C(=O)N[C@@H](CCCCN)C(=O)N[C@@H](CCCCN)C(=O)N[C@H](C(=O)N[C@@H](CO)C(=O)N[C@@H](Cc1ccccc1)C(=O)N[C@@H](CCC(N)=O)C(=O)N[C@@H](CCCNC(=N)N)C(=O)N[C@@H](C)C(=O)N[C@@H](CCCCN)C(=O)N[C@@H](CO)C(=O)O)[C@@H](C)O`: the Emax in assay [1] was 172%. Also, the EC50 at Neuropeptide S receptor is 21.4 nM.

Consider `CSCC[C@H](NC(=O)CNC(=O)[C@@H](NC(=O)[C@@H](C)NC(=O)[C@@H](NC(=O)CNC(=O)[C@H](CC(N)=O)NC(=O)[C@H](CCCNC(=N)N)NC(=O)[C@H](Cc1ccccc1)NC(=O)[C@@H](N)CO)C(C)C)[C@@H](C)O)C(=O)N[C@@H](CCCCN)C(=O)N[C@@H](CCCCN)C(=O)N[C@H](C(=O)N[C@@H](CO)C(=O)N[C@@H](Cc1ccccc1)C(=O)N[C@@H](CCC(N)=O)C(=O)N[C@@H](CCCNC(=N)N)C(=O)N[C@@H](C)C(=O)N[C@@H](CCCCN)C(=O)N[C@@H](CO)C(=O)O)[C@@H](C)O`, for which, in assay [1], the Emax turned out to be 164%. The 50% effective concentration (EC50) on Neuropeptide S receptor is 23.4 nM.

Regarding `CSCC[C@H](NC(=O)[C@H](C)NC(=O)[C@@H](NC(=O)CNC(=O)[C@@H](NC(=O)CNC(=O)[C@H](CC(N)=O)NC(=O)[C@H](CCCNC(=N)N)NC(=O)[C@H](Cc1ccccc1)NC(=O)[C@@H](N)CO)C(C)C)[C@@H](C)O)C(=O)N[C@@H](CCCCN)C(=O)N[C@@H](CCCCN)C(=O)N[C@H](C(=O)N[C@@H](CO)C(=O)N[C@@H](Cc1ccccc1)C(=O)N[C@@H](CCC(N)=O)C(=O)N[C@@H](CCCNC(=N)N)C(=O)N[C@@H](C)C(=O)N[C@@H](CCCCN)C(=O)N[C@@H](CO)C(=O)O)[C@@H](C)O`, the Emax in assay [1] was found to be 164%. Also, the 50% effective concentration (EC50) at Neuropeptide S receptor was 23.4 nM.

Turning to `CSCC[C@H](NC(=O)CNC(=O)[C@@H](NC(=O)[C@H](C)NC(=O)[C@@H](NC(=O)CNC(=O)[C@H](CC(N)=O)NC(=O)[C@H](CCCNC(=N)N)NC(=O)[C@H](Cc1ccccc1)NC(=O)[C@@H](N)CO)C(C)C)[C@@H](C)O)C(=O)N[C@@H](CCCCN)C(=O)N[C@@H](CCCCN)C(=O)N[C@H](C(=O)N[C@@H](CO)C(=O)N[C@@H](Cc1ccccc1)C(=O)N[C@@H](CCC(N)=O)C(=O)N[C@@H](CCCNC(=N)N)C(=O)N[C@@H](C)C(=O)N[C@@H](CCCCN)C(=O)N[C@@H](CO)C(=O)O)[C@@H](C)O`, the Emax in assay [1] is 129%.

On to `CSCC[C@H](NC(=O)CNC(=O)[C@@H](NC(=O)CNC(=O)[C@@H](NC(=O)CNC(=O)[C@H](CC(N)=O)NC(=O)[C@H](CCCNC(=N)N)NC(=O)[C@H](Cc1ccccc1)NC(=O)[C@H](C)N)C(C)C)[C@@H](C)O)C(=O)N[C@@H](CCCCN)C(=O)N[C@@H](CCCCN)C(=O)N[C@H](C(=O)N[C@@H](CO)C(=O)N[C@@H](Cc1ccccc1)C(=O)N[C@@H](CCC(N)=O)C(=O)N[C@@H](CCCNC(=N)N)C(=O)N[C@@H](C)C(=O)N[C@@H](CCCCN)C(=O)N[C@@H](CO)C(=O)O)[C@@H](C)O` (H-AFRNGVGTGMKKTSFQRAKS-OH), for which, in assay [1], the Emax came to 182%. In addition, on Neuropeptide S receptor, the EC50 was 26.3 nM.

`CSCC[C@H](NC(=O)CNC(=O)[C@@H](NC(=O)CNC(=O)[C@@H](NC(=O)[C@H](C)NC(=O)[C@H](CC(N)=O)NC(=O)[C@H](CCCNC(=N)N)NC(=O)[C@H](Cc1ccccc1)NC(=O)[C@@H](N)CO)C(C)C)[C@@H](C)O)C(=O)N[C@@H](CCCCN)C(=O)N[C@@H](CCCCN)C(=O)N[C@H](C(=O)N[C@@H](CO)C(=O)N[C@@H](Cc1ccccc1)C(=O)N[C@@H](CCC(N)=O)C(=O)N[C@@H](CCCNC(=N)N)C(=O)N[C@@H](C)C(=O)N[C@@H](CCCCN)C(=O)N[C@@H](CO)C(=O)O)[C@@H](C)O` (H-SFRNAVGTGMKKTSFQRAKS-OH): in assay [1], the Emax was determined as 178%. For the same compound, the EC50 at Neuropeptide S receptor is 24.5 nM.

As to `CSCC[C@H](NC(=O)[C@H](C)NC(=O)[C@@H](NC(=O)[C@H](C)NC(=O)[C@@H](NC(=O)CNC(=O)[C@H](CC(N)=O)NC(=O)[C@H](CCCNC(=N)N)NC(=O)[C@H](Cc1ccccc1)NC(=O)[C@@H](N)CO)C(C)C)[C@@H](C)O)C(=O)N[C@@H](CCCCN)C(=O)N[C@@H](CCCCN)C(=O)N[C@@H](C)C(=O)N[C@@H](CO)C(=O)N[C@@H](Cc1ccccc1)C(=O)N[C@@H](CCC(N)=O)C(=O)N[C@@H](CCCNC(=N)N)C(=O)N[C@@H](C)C(=O)N[C@@H](CCCCN)C(=O)N[C@@H](CO)C(=O)O` (H-SFRNGVATAMKKASFQRAKS-OH), the Emax in assay [1] was 69%.

Consider `CSCC[C@H](NC(=O)[C@H](C)NC(=O)[C@@H](NC(=O)CNC(=O)[C@@H](NC(=O)CNC(=O)[C@H](CC(N)=O)NC(=O)[C@H](CCCNC(=N)N)NC(=O)[C@H](Cc1ccccc1)NC(=O)[C@@H](N)CO)C(C)C)[C@@H](C)O)C(=O)N[C@@H](CCCCN)C(=O)N[C@@H](CCCCN)C(=O)N[C@@H](C)C(=O)N[C@@H](CO)C(=O)N[C@@H](Cc1ccccc1)C(=O)N[C@@H](CCC(N)=O)C(=O)N[C@@H](CCCNC(=N)N)C(=O)N[C@@H](C)C(=O)N[C@@H](CCCCN)C(=O)N[C@@H](CO)C(=O)O` (H-SFRNGVGTAMKKASFQRAKS-OH), for which the Emax in assay [1] was 191%. In addition, the EC50 on Neuropeptide S receptor was 15.1 nM.

For `CSCC[C@H](NC(=O)CNC(=O)[C@@H](NC(=O)CNC(=O)[C@@H](NC(=O)CNC(=O)[C@H](CC(N)=O)NC(=O)[C@H](CCCNC(=N)N)NC(=O)[C@H](Cc1ccccc1)NC(=O)[C@@H](N)CO)C(C)C)[C@@H](C)O)C(=O)N[C@@H](CCCCN)C(=O)N[C@@H](CCCCN)C(=O)N[C@@H](C)C(=O)N[C@@H](CO)C(=O)N[C@@H](Cc1ccccc1)C(=O)N[C@@H](CCC(N)=O)C(=O)N[C@@H](CCCNC(=N)N)C(=O)N[C@@H](C)C(=O)N[C@@H](CCCCN)C(=O)N[C@@H](CO)C(=O)O` (H-SFRNGVGTGMKKASFQRAKS-OH), the Emax in assay [1] worked out at 172%. Moreover, the EC50 on Neuropeptide S receptor was 19.1 nM.

Consider `CSCC[C@H](NC(=O)C(C)(C)NC(=O)[C@@H](NC(=O)CNC(=O)[C@@H](NC(=O)CNC(=O)[C@H](CC(N)=O)NC(=O)[C@H](CCCNC(=N)N)NC(=O)[C@H](Cc1ccccc1)NC(=O)[C@@H](N)CO)C(C)C)[C@@H](C)O)C(=O)N[C@@H](CCCCN)C(=O)N[C@@H](CCCCN)C(=O)N[C@H](C(=O)N[C@@H](CO)C(=O)N[C@@H](Cc1ccccc1)C(=O)N[C@@H](CCC(N)=O)C(=O)N[C@@H](CCCNC(=N)N)C(=O)N[C@@H](C)C(=O)N[C@@H](CCCCN)C(=O)N[C@@H](CO)C(=O)O)[C@@H](C)O` (H-SFRNGVGT[Aib]MKKTSFQRAKS-OH), for which the Emax in assay [1] came to 190%. Besides, on Neuropeptide S receptor, the EC50 is 10.2 nM.

With `CSCC[C@H](NC(=O)CNC(=O)[C@@H](NC(=O)C(C)(C)NC(=O)[C@@H](NC(=O)CNC(=O)[C@H](CC(N)=O)NC(=O)[C@H](CCCNC(=N)N)NC(=O)[C@H](Cc1ccccc1)NC(=O)[C@@H](N)CO)C(C)C)[C@@H](C)O)C(=O)N[C@@H](CCCCN)C(=O)N[C@@H](CCCCN)C(=O)N[C@H](C(=O)N[C@@H](CO)C(=O)N[C@@H](Cc1ccccc1)C(=O)N[C@@H](CCC(N)=O)C(=O)N[C@@H](CCCNC(=N)N)C(=O)N[C@@H](C)C(=O)N[C@@H](CCCCN)C(=O)N[C@@H](CO)C(=O)O)[C@@H](C)O` (H-SFRNGV[Aib]TGMKKTSFQRAKS-OH), the Emax in assay [1] was 14%.

Consider `CSCC[C@H](NC(=O)CNC(=O)[C@@H](NC(=O)CNC(=O)[C@@H](NC(=O)[C@@H](C)NC(=O)[C@H](CC(N)=O)NC(=O)[C@H](CCCNC(=N)N)NC(=O)[C@H](Cc1ccccc1)NC(=O)[C@@H](N)CO)C(C)C)[C@@H](C)O)C(=O)N[C@@H](CCCCN)C(=O)N[C@@H](CCCCN)C(=O)N[C@H](C(=O)N[C@@H](CO)C(=O)N[C@@H](Cc1ccccc1)C(=O)N[C@@H](CCC(N)=O)C(=O)N[C@@H](CCCNC(=N)N)C(=O)N[C@@H](C)C(=O)N[C@@H](CCCCN)C(=O)N[C@@H](CO)C(=O)O)[C@@H](C)O` (H-SFRN[dA]VGTGMKKTSFQRAKS-OH), for which the Emax in assay [1] came out at 90%. In addition, at Neuropeptide S receptor, the EC50 was 28.2 nM.

Consider `CSCC[C@H](NC(=O)CNC(=O)[C@@H](NC(=O)CNC(=O)[C@@H](NC(=O)CNC(=O)[C@@H]1CCCN1C(=O)[C@H](CCCNC(=N)N)NC(=O)[C@H](Cc1ccccc1)NC(=O)[C@@H](N)CO)C(C)C)[C@@H](C)O)C(=O)N[C@@H](CCCCN)C(=O)N[C@@H](CCCCN)C(=O)N[C@H](C(=O)N[C@@H](CO)C(=O)N[C@@H](Cc1ccccc1)C(=O)N[C@@H](CCC(N)=O)C(=O)N[C@@H](CCCNC(=N)N)C(=O)N[C@@H](C)C(=O)N[C@@H](CCCCN)C(=O)N[C@@H](CO)C(=O)O)[C@@H](C)O` (H-SFRPGVGTGMKKTSFQRAKS-OH), for which the EC50 at Neuropeptide S receptor is 158 nM.

On to `CSCC[C@H](NC(=O)CNC(=O)[C@@H](NC(=O)CNC(=O)[C@@H](NC(=O)CNC(=O)[C@H](CC(N)=O)NC(=O)[C@H](CCCNC(=N)N)NC(=O)[C@H](Cc1ccccc1)NC(=O)C(C)(C)N)C(C)C)[C@@H](C)O)C(=O)N[C@@H](CCCCN)C(=O)N[C@@H](CCCCN)C(=O)N[C@H](C(=O)N[C@@H](CO)C(=O)N[C@@H](Cc1ccccc1)C(=O)N[C@@H](CCC(N)=O)C(=O)N[C@@H](CCCNC(=N)N)C(=O)N[C@@H](C)C(=O)N[C@@H](CCCCN)C(=O)N[C@@H](CO)C(=O)O)[C@@H](C)O` (H-[Aib]FRNGVGTGMKKTSFQRAKS-OH), for which the Emax in assay [1] came to 184%. The EC50 at Neuropeptide S receptor is 6.76 nM.

As a reminder, the Emax is the size of the effect at its maximum, as opposed to the concentration needed. For orientation: EC50 means the concentration that produces a half-maximal response.
